Assay results from ChEMBL document CHEMBL1811876 (J Med Chem, 2011).
The source made the active and inactive calls.

Tests used:
HT-29 [1] = assay: Anticancer activity against human HT-29 cells xenografted in athymic nude mouse assessed as median time to end point at 20 mg/kg, ip bid for 29 days; format: functional; details: route intraperitoneal
In short: (§1)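 Male athymic nude mice carrying human HT-29 colorectal adenocarcinoma xenografts, with a vehicle-treated control group. Dosing was 20 mg/kg given either i.v. once daily (qd) to the end of the study or i.v./i.p. twice daily (bid) to the end. Read-outs were median time to endpoint (TTE), maximum group body weight loss and treatment-related deaths. Significance threshold was P < 0.05.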

[2] = Toxicity against athymic nude mouse xenografted with human HT-29 cells assessed as mortality at 20 mg/kg, iv bid measured on day 19; format: organism-based; parameters: dose 20 mg/kg, route intravenous; details: in vivo, read-out: Activity; in short: as §1
A549 = assay: Anticancer activity against human A549 cells after 72 hrs by sulforhodamine B assay; format: functional; details: A549, 72 h
HUVEC = assay: Toxicity against HUVEC; format: cell-based; details: human
[3] = Upregulation of Cdt1 expression in human CL1-5 cells at 0.01 ug/mL by RT-PCR analysis after 24 to 48 hrs; format: functional, cell-based
[4] = (§2) Upregulation of Cdt1 expression in human CL1-5 cells at 0.01 ug/mL by RT-PCR analysis after 24 to 48 hrs by Western blot; format: functional, cell-based
In short: (§3)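 CL1-5 cells were exposed to the test agent for 24 and 48 h. Cdt1 and CDC6 protein levels were then assessed by Western blot.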

DU-145 = assay: Anticancer activity against human DU145 cells after 72 hrs by sulforhodamine B assay; format: functional; details: DU-145, 72 h
HCT-8 = assay: Anticancer activity against human HCT8 cells after 72 hrs by sulforhodamine B assay; format: functional; details: HCT-8, 72 h
[5] = Upregulation of CDC6 expression in human CL1-5 cells at 0.01 ug/mL by RT-PCR analysis after 24 to 48 hrs; format: functional, cell-based
HT-29 [6] = assay: Anticancer activity against human HT-29 cells xenografted in athymic nude mouse assessed as median time to end point at 20 mg/kg, iv bid for 29 days; format: functional
In short: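 Male athymic nude mice bearing HT-29 human colorectal adenocarcinoma xenografts. Drug dosed i.v./i.p. at 20 mg/kg twice daily (bid) to end of study. A vehicle-treated group served as control. The read-out was median time to endpoint (TTE) per group, with maximum group body weight loss and treatment-related deaths tracked. Significance was judged at P < 0.05.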

KB = assay: Anticancer activity against human KB cells after 72 hrs by sulforhodamine B assay; format: functional
[7] = Toxicity against athymic nude mouse xenografted with human HT-29 cells assessed as mortality at 20 mg/kg, iv qd measured on day 12; format: organism-based; parameters: dose 20 mg/kg, route intravenous; details: in vivo, read-out: Activity; in short: as §1
HT-29 [8] = assay: Anticancer activity against human HT-29 cells xenografted in athymic nude mouse assessed as median time to end point at 20 mg/kg, iv qd for 29 days; format: functional; in short: as §1
[9] = as §2; format: functional, cell-based; in short: as §3; remark: listed apart in the source

Structure (SMILES): COc1ccc2c3c(c4cc(OC)c(OC)cc4c2c1)C[C@H]1COCCN1C3
- Time (HT-29 [1]): 20.9 days
- mortality [2]: 7.2%
- GI50 (A549): 23 nM
- GI50 (HUVEC): 320 nM
- Activity [3]: inactive
- Activity [4]: inactive
- GI50 (DU-145): 67 nM
- GI50 (HCT-8): 9 nM
- Activity [5]: inactive
- Time (HT-29 [6]): 20.9 days
- GI50 (KB): 37 nM
- mortality [7]: 1.1%
- Time (HT-29 [8]): 21.3 days
- Activity [9]: inactive
